Among the data in ChEMBL document CHEMBL5653630, “Activation of the p53-MDM4 regulatory axis defines the anti-tumour response to PRMT5 inhibition through its role in regulating cellular splicing” (Sci Rep, 2018) are GI50, inhibition and Activity values, retold here.

The source made the active and inactive calls. No cut-off for these calls is given here.

In one experiment the test system is DMS-273. Nature of the experiment: Antiproliferative activity against human DMS-273 cells assessed as cell growth inhibition incubated for 10 days. The following applies: DMS-273, 240 h, time 10 day. Format: functional. The method in brief: (§1)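 Outsourced panel run in 384-well plates. Cells were grown in RPMI-1640/10% FBS or a special medium at 37°C, 5% CO2. Compound was added 24 h after seeding as a 10-point, 3.16-fold series in 0.1% DMSO. Medium was refreshed and cells re-dosed at 168 h, with a time-zero plate kept. At 240 h cells were fixed, nuclei stained and imaged. gIC50 is growth midway between untreated and time zero, from a 4-parameter fit.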

The subject of the next experiment is WiDr. The experiment is described as follows: Antiproliferative activity against human WiDr cells assessed as cell growth inhibition incubated for 10 days. Format: functional. The note with it: 240 h, time 10 day.
The test system of the next experiment is JM1. Nature of the experiment: Antiproliferative activity against human JM1 cells assessed as cell growth inhibition incubated for 6 days by celltiter-glo assay. The format is functional. The note with it: JM1, 144 h, time 6 day. The method in brief: (§2)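 Cells seeded in 384-well plates at an optimized density and held 24 h. Day 0: treated in duplicate with a 20-point two-fold series (top dose ≤29 μM, ≤0.15% DMSO) and incubated 6 days. CellTiter-Glo luminescence read at Day 0 and Day 6. Four-parameter fit. gIC50 = midpoint of the growth window between DMSO and T0. Curves required ≥1.5 population doublings.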

The test system of another experiment is SU-DHL-5. The experiment is described as follows: Antiproliferative activity against human SU-DHL-5 cells assessed as cell growth inhibition incubated for 6 days by celltiter-glo assay. Format: functional. The note with it: SU-DHL-5, 144 h, time 6 day. The method in brief: as §2
Background: In ATP-based viability assays light output follows the ATP content of the culture.

For the next experiment, the system named is T-24. Nature of the experiment: Antiproliferative activity against human T24 cells assessed as cell growth inhibition incubated for 6 days by celltiter-glo assay. The format is functional. The following applies: T-24, 144 h, time 6 day. The method in brief:
as §2

The test system of the next experiment is SK-N-AS. Nature of the experiment: Antiproliferative activity against human SK-N-AS cells assessed as cell growth inhibition incubated for 10 days. The format is functional. The note with it: 240 h, time 10 day.
Experiment [1] deals with Z-138. Nature of the experiment: Antiproliferative activity against human Z138 cells assessed as cell growth inhibition incubated for 6 days by celltiter-glo assay. Format: functional. The note with it: Z-138, 144 h, time 6 day. An outline of the steps:
as §2

For a further experiment, the system named is SU-DHL-2. Nature of the experiment: Antiproliferative activity against human SUDHL2 cells assessed as cell growth inhibition incubated for 6 days by celltiter-glo assay. The format is functional. The note with it: SU-DHL-2, 144 h, time 6 day. The method in brief:
as §2

In experiment [2] the target is Protein arginine N-methyltransferase 5 (Homo sapiens) (UniProt O14744). Nature of the experiment: Inhibition of PRMT5 in human Z138 cells expressing full length MDM4 at 1 to 100000 nM incubated for 3 to 6 days. The note with it: dose 1-100000 nM, time 3-6 day. Format: cell-based.
A further experiment concerns Ramos. The experiment is described as follows: Antiproliferative activity against human Ramos cells assessed as cell growth inhibition incubated for 10 days. The format is functional. The following applies: 240 h, time 10 day.
In the next experiment the test system is Calu-6. The experiment is described as follows: Antiproliferative activity against human Calu-6 cells assessed as cell growth inhibition incubated for 10 days. Format: functional. The note with it: Calu-6, 240 h, time 10 day. An outline of the steps: as §1
For the next experiment, the system named is CHP-212. The experiment is described as follows: Antiproliferative activity against human CHP-212 cells assessed as cell growth inhibition incubated for 10 days. The format is functional. The following applies: CHP-212, 240 h, time 10 day. An outline of the steps:
(§3)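 Cells kept in RPMI-1640 with 10% FBS, 2 mM L-alanyl-L-glutamine and 1 mM Na pyruvate (or a special medium) at 37°C, 5% CO2. Compound added 24 h after seeding, 10 concentrations in 3.16-fold dilution, 0.1% DMSO final. Medium replaced and cells re-dosed at 168 h; 240 h incubation. Nuclei fixed, dye-stained and imaged. gIC50 = growth midway between untreated and time-zero cell counts, from a 4-parameter fit.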

The test system of another experiment is LS-1034. Nature of the experiment: Antiproliferative activity against human LS1034 cells assessed as cell growth inhibition incubated for 10 days. Format: functional. The following applies: LS-1034, 240 h, time 10 day.
The next experiment concerns SK-MEL-28. The experiment is described as follows: Antiproliferative activity against human SK-MEL-28 cells assessed as cell growth inhibition incubated for 10 days. Format: functional. The following applies: SK-MEL-28, 240 h, time 10 day.
The test system of the next experiment is CCF-STTG1. Nature of the experiment: Antiproliferative activity against human CCF-STTG1 cells assessed as cell growth inhibition incubated for 10 days. The following applies: CCF-STTG1, 240 h, time 10 day. The format is functional. The method in brief: as §3
The next experiment deals with NCI-H69. The experiment is described as follows: Antiproliferative activity against human NCI-H69 cells assessed as cell growth inhibition incubated for 10 days. The format is functional. The note with it: NCI-H69, 240 h, time 10 day.
Another experiment deals with SK-NEP-1. The experiment is described as follows: Antiproliferative activity against human SK-NEP-1 cells assessed as cell growth inhibition incubated for 10 days. Format: functional. The note with it: SK-NEP-1, 240 h, time 10 day.
Another experiment deals with HCC1143. Nature of the experiment: Antiproliferative activity against human HCC1143 cells assessed as cell growth inhibition viability incubated for 6 days by celltiter-glo assay. The format is functional. The note with it: HCC1143, 144 h, time 6 day. An outline of the steps:
(§4)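 Cells were seeded in 384-well plates and incubated 24 h, then treated in duplicate with a 20-point, 2-fold dilution series (top dose ≤29 μM, ≤0.15% DMSO) for 6 days. CellTiter-Glo luminescence was read on day 0 and day 6. A 4-parameter fit was used, and curves needed at least 1.5 population doublings. gIC50 is the midpoint of the growth window between DMSO and T0.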

The next experiment relates to DBTRG-05MG. Nature of the experiment: Antiproliferative activity against human DBTRG-05MG cells assessed as cell growth inhibition incubated for 10 days. The format is functional. The following applies: 240 h, time 10 day. The method in brief: as §1
Another experiment concerns SK-LMS-1. The experiment is described as follows: Antiproliferative activity against human SK-LMS-1 cells assessed as cell growth inhibition incubated for 10 days. Format: functional. The note with it: SK-LMS-1, 240 h, time 10 day.
The target in experiment [3] is Protein arginine N-methyltransferase 5 (Homo sapiens) (UniProt O14744). The experiment is described as follows: Inhibition of PRMT5 in p53 knockout human Z138 cells effect on p21 expression at 500 nM incubated for 3 to 11 days by Western blot analysis. The format is cell-based. The following applies: time 3-11 day.
The subject of a further experiment is JVM-2. The experiment is described as follows: Antiproliferative activity against human JVM-2 cells assessed as cell growth inhibition incubated for 6 days by celltiter-glo assay. The format is functional. The following applies: JVM-2, 144 h, time 6 day. The method in brief: as §2
Experiment [4] in a line: Antiproliferative activity against human PER-403 cells assessed as cell growth inhibition incubated for 6 days by celltiter-glo assay. The format is functional. The note with it: PER-403, 144 h, time 6 day. An outline of the steps:
as §2

Another experiment deals with MDA-MB-468. The experiment is described as follows: Antiproliferative activity against human MDA-MB-468 cells assessed as cell growth inhibition incubated for 6 days by celltiter-glo assay. The format is functional. The note with it: MDA-MB-468, 144 h, time 6 day. The method in brief:
as §2

The test system of the next experiment is HCC1806. The experiment is described as follows: Antiproliferative activity against human HCC1806 cells assessed as cell growth inhibition incubated for 6 days by celltiter-glo assay. The format is functional. The note with it: HCC1806, 144 h, time 6 day. An outline of the steps: as §4
The next experiment relates to A-427. The experiment is described as follows: Antiproliferative activity against human A-427 cells assessed as cell growth inhibition incubated for 10 days. The format is functional. The following applies: A-427, 240 h, time 10 day. An outline of the steps: as §3
The test system of another experiment is SU-DHL10. Nature of the experiment: Antiproliferative activity against human SU-DHL-10 cells assessed as cell growth inhibition incubated for 6 days by celltiter-glo assay. Format: functional. The note with it: SU-DHL10, 144 h, time 6 day. An outline of the steps:
as §2

The test system of experiment [5] is Z-138. Nature of the experiment: Induction of apoptosis in human Z138 cells assessed as dead cells incubated for 6 days by annexin-V/FITC propidium iodide staining based flow cytometry analysis. The following applies: dose 200.0 nM, time 6.0 day. The format is functional, cell-based.
For a further experiment, the system named is Maver1. Nature of the experiment: Induction of apoptosis in human MAVER-1 cells assessed as early apoptotic cells incubated for 6 days by annexin-V/FITC propidium iodide staining based flow cytometry analysis. Format: functional, cell-based. The note with it: dose <= 5000.0 nM, time 6.0 day. (Flow cytometry measures light scatter and fluorescence of single cells or particles in a stream.)

Another experiment has as its system SCaBER. Nature of the experiment: Antiproliferative activity against human SCaBER cells assessed as cell growth inhibition incubated for 6 days by celltiter-glo assay. The format is functional. The following applies: 144 h, time 6 day.

As a reminder, the GI50 is the concentration giving 50% growth inhibition.

Chain of Protein arginine N-methyltransferase 5 (Homo sapiens) (O14744 whole entry): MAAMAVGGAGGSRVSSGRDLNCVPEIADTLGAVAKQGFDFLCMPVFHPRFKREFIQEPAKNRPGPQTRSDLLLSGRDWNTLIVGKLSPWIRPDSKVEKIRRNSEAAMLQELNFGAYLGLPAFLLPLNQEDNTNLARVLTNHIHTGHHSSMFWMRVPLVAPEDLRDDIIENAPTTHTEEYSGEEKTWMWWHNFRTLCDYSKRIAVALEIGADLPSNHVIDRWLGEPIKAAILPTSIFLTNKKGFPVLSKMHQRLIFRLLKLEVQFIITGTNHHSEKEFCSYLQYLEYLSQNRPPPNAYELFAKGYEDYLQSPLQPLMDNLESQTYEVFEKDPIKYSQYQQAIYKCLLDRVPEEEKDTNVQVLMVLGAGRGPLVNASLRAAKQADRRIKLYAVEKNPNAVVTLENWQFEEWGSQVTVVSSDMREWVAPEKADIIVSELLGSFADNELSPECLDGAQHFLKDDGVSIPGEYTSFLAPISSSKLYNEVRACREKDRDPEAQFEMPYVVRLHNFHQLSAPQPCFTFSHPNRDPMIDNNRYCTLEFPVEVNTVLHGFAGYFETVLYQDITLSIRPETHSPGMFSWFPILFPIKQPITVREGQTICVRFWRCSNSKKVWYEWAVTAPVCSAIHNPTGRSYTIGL

As for `O=C(NC[C@H](O)CN1CCc2ccccc2C1)c1ccnc(NC2CCC2)c1`, the GI50 with DMS-273 was 298 nM; in the experiment on WiDr it was 505 nM; in the experiment with JM1, 76 nM; with SU-DHL-5, 132 nM; in the experiment with T-24 it was 650 nM; in the experiment on SK-N-AS it was 31.9 nM. For the same compound, the GI50 with Z-138 [1] is 14 nM; with SU-DHL-2, 86 nM; in the experiment with Ramos, 546 nM; in the experiment on Calu-6 it was 206 nM; with CHP-212, 24 nM; in the experiment with LS-1034, 172 nM. Also, the concentration for 50% growth inhibition (GI50) in the experiment with SK-MEL-28 was determined as 239 nM; with CCF-STTG1 it was 115 nM; in the experiment with NCI-H69, 144 nM; in the experiment on SK-NEP-1 it was 264 nM; in the experiment on HCC1143, 509 nM; in the experiment with DBTRG-05MG, 156 nM. The GI50 in the experiment with SK-LMS-1 amounted to 113 nM; in the experiment with JVM-2, 172 nM; in [4], 29 nM; in the experiment with MDA-MB-468, 585 nM; in the experiment with HCC1806, 261 nM; in the experiment with A-427 it was 130 nM. Besides, in the experiment on SU-DHL10, the GI50 amounted to 495 nM. The inhibition entry in experiment [2] and in experiment [3] was “inactive” in each case.
Take `CC(=O)N1CCC(Nc2cc(C(=O)NC[C@H](O)CN3CCc4ccccc4C3)ncn2)CC1` [PEMRAMETOSTAT]: the GI50 in the experiment on JM1 was found to be 79 nM; in the experiment with SU-DHL-5, 28 nM; with T-24 it was 765 nM; in the experiment with Z-138 [1] it was 4 nM; with SU-DHL-2 it was 28 nM; with HCC1143 it was 246 nM. Also, the GI50 was found to be 9 nM in the experiment on JVM-2; 198 nM in the experiment with SCaBER; 38 nM in experiment [4]; 57 nM with MDA-MB-468; 98 nM in the experiment on HCC1806; 54 nM in the experiment on SU-DHL10. Moreover, the Activity result in the experiment on Z-138 [5] and with Maver1 was “Dose-Dependent Effect” each time.
